Values after ≈ are worked out from the molar mass of the structure shown. Active and inactive are the calls of the source. The calls are words filed in the database; no cut-off is given here.
Experiments:
[1] = tested on: Staphylococcus aureus; test: Antibacterial activity against gram-positive Staphylococcus aureus SA161 harboring tet(M) by CLSI method; format: functional
How it was run: (§1)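 CLSI broth microdilution MIC in fresh cation-adjusted Mueller Hinton broth, supplemented with defibrinated horse blood where appropriate. Compounds serially diluted in sterile deionized water. Runs accepted when comparator antibiotics against ATCC quality-control strains fell within recommended ranges.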

[2] = tested on: Burkholderia cenocepacia; test: Antibacterial activity against gram-negative Burkholderia cenocepacia BC240 by CLSI method; format: functional
How it was run: (§2)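 Defibrinated horse blood added where appropriate. Compounds serially diluted in sterile deionized water. Strains from ATCC unless otherwise noted. Runs accepted when comparator antibiotics fell within QC ranges for ATCC quality control strains.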

[3] = tested on: Escherichia coli; test: Antibacterial activity against gram-negative Escherichia coli EC107 by CLSI method; format: functional
How it was run: as §2, with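 “Broth microdilution MIC per CLSI in cation-adjusted Mueller Hinton broth, prepared fresh and held at 4 °C. Defibrinated” for “Defibrinated”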

[4] = tested on: Escherichia coli; test: Antibacterial activity against gram-negative Escherichia coli EC155 harboring tet(A) by CLSI method; format: functional; how it was run: as §1
[5] = tested on: Pseudomonas aeruginosa; test: Antibacterial activity against Pseudomonas aeruginosa PA1145 in BALB/c mouse model of lung infection assessed as reduction in log10CFU per gram of lung at 40 mg/kg, iv bid administered 2 to 12 hrs of post-infection measured after 24 hrs relative to untreated control; format: functional
How it was run: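 Female BALB/c mice, 18 to 20 g, infected intranasally under light anesthesia with ~ 2 x 10^7 CFU/mouse of P. aeruginosa PA1145 (cystic fibrosis isolate) in 0.05 mL. Treatment at 2 and 12 h post-infection, IV, or intranasally for tobramycin; n = 6 per group. Lungs harvested 24 h after treatment began, homogenized, plated on MacConkey medium, incubated overnight at 37 °C in 5% CO2. CFU per gram lung compared with T = 24 h untreated control.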

[6] = tested on: Stenotrophomonas maltophilia; test: Antibacterial activity against gram-negative Stenotrophomonas maltophilia SM256 by CLSI method; format: functional
How it was run: as §2, with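 “Broth microdilution MIC per CLSI in cation-adjusted Mueller Hinton broth, prepared fresh and held at 4 °C. Defibrinated” for “Defibrinated”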

[7] = tested on: Klebsiella pneumoniae; test: Antibacterial activity against gram-negative Klebsiella pneumoniae KP457 harboring blacTX-M-15 extended spectrum beta-lactamase gene by CLSI method; format: functional; how it was run: as §1
[8] = tested on: Enterococcus faecalis; test: Antibacterial activity against gram-positive Enterococcus faecalis EFs327 harboring tet(M) by CLSI method; format: functional; how it was run: as §1
[9] = tested on: Acinetobacter baumannii; test: Antibacterial activity against gram-negative Acinetobacter baumannii AB250 by CLSI method; format: functional
How it was run: as §2, with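 “Broth microdilution MIC per CLSI in cation-adjusted Mueller Hinton broth, prepared fresh and held at 4 °C. Defibrinated” for “Defibrinated”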

[10] = tested on: Staphylococcus aureus; test: Antibacterial activity against gram-positive Staphylococcus aureus SA101 by CLSI method; format: functional
How it was run: as §2, with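 “Broth microdilution MIC per CLSI in cation-adjusted Mueller Hinton broth, prepared fresh and held at 4 °C. Defibrinated” for “Defibrinated”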

[11] = tested on: Enterococcus faecium; test: Antibacterial activity against gram-positive Enterococcus faecium EFm404 harboring tet(M) by CLSI method; format: functional; how it was run: as §1
[12] = tested on: Staphylococcus aureus; test: Antibacterial activity against gram-positive Staphylococcus aureus SA158 harboring tet(K) by CLSI method; format: functional; how it was run: as §1
[13] = tested on: Streptococcus pneumoniae; test: Antibacterial activity against gram-positive Streptococcus pneumoniae SP160 harboring tet(M) by CLSI method; format: functional; how it was run: as §1
[14] = tested on: Enterobacter cloacae; test: Antibacterial activity against gram-negative Enterobacter cloacae EC1603 harboring tet(A) by CLSI method; format: functional; how it was run: as §1
[15] = tested on: Proteus mirabilis; test: Antibacterial activity against gram-negative Proteus mirabilis PM385 by CLSI method; format: functional
How it was run: as §2, with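 “Broth microdilution MIC per CLSI in cation-adjusted Mueller Hinton broth, prepared fresh and held at 4 °C. Defibrinated” for “Defibrinated”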

[16] = tested on: Pseudomonas aeruginosa; test: Antibacterial activity against Pseudomonas aeruginosa PA1145 in BALB/c mouse model of lung infection administered as iv bid for 2 to 12 hrs of post-infection measured after 24 hrs; format: functional
How it was run: (§3)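 Female BALB/c mice (18–20 g) infected intranasally with ~2 x 10^7 CFU/mouse P. aeruginosa PA1145 (cystic fibrosis isolate) under light anesthesia. Dosing at 2 and 12 h post-infection, IV (compound, tigecycline, amikacin) or intranasal (tobramycin); n = 6 per group. Lungs harvested 24 h after treatment start, homogenized, plated on MacConkey agar, 37 °C overnight; CFU/g lung; Mann-Whitney vs T = 0 h or 24 h controls.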

[17] = tested on: Pseudomonas aeruginosa; test: Antibacterial activity against gram-negative Pseudomonas aeruginosa PA555 by CLSI method; format: functional
How it was run: as §2, with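 “Broth microdilution MIC per CLSI in cation-adjusted Mueller Hinton broth, prepared fresh and held at 4 °C. Defibrinated” for “Defibrinated”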

[18] = tested on: Klebsiella pneumoniae; test: Antibacterial activity against gram-negative Klebsiella pneumoniae KP194 by CLSI method; format: functional
How it was run: as §2, with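 “Broth microdilution MIC per CLSI in cation-adjusted Mueller Hinton broth, prepared fresh and held at 4 °C. Defibrinated” for “Defibrinated”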

[19] = tested on: Pseudomonas aeruginosa; test: Antibacterial activity against gram-negative Pseudomonas aeruginosa PA169 by CLSI method; format: functional; how it was run: as §2
[20] = tested on: Enterococcus faecalis; test: Antibacterial activity against gram-positive Enterococcus faecalis EF159 harboring tet(M) by CLSI method; format: functional; how it was run: as §1
[21] = tested on: Klebsiella pneumoniae; test: Antibacterial activity against gram-negative Klebsiella pneumoniae KP153 harboring tet(A) by CLSI method; format: functional; how it was run: as §1
[22] = tested on: Streptococcus pneumoniae; test: Antibacterial activity against gram-positive Streptococcus pneumoniae SP193 by CLSI method; format: functional
How it was run: as §2, with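 “Broth microdilution MIC per CLSI in cation-adjusted Mueller Hinton broth, prepared fresh and held at 4 °C. Defibrinated” for “Defibrinated”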

[23] = tested on: Proteus mirabilis; test: Antibacterial activity against gram-negative Proteus mirabilis PM122 by CLSI method; format: functional; how it was run: as §2
[24] = tested on: Pseudomonas aeruginosa; test: Antibacterial activity against Pseudomonas aeruginosa PA694 in CD-1 mouse model of thigh infection administered as iv bid for 2 to 12 hrs of post-infection measured after 24 hrs; format: functional
How it was run: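 Female specific-pathogen-free CD-1 mice (22 ± 2 g), groups of 5, inoculated intramuscularly into right thigh with 3-5 x 10^6 CFU/mouse P. aeruginosa PA694 (UTI isolate). IV dosing at 5, 15 and 40 mg/kg at 2 and 12 h post-infection. Thigh muscle harvested at 24 h, homogenized in PBS pH 7.4, plated on Brain Heart Infusion agar + 0.5% charcoal; CFU/g thigh vs untreated controls; Mann-Whitney.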

[25] = tested on: Pseudomonas aeruginosa; test: Antibacterial activity against Pseudomonas aeruginosa PA694 in CD-1 mouse model of thigh infection assessed as reduction in log10CFU per gram of thigh at 40 mg/kg, iv bid administered 2 to 12 hrs of post-infection measured after 24 hrs relative to untreated control; format: functional
How it was run: (§4)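 Groups of 5 female specific-pathogen-free CD-1 mice, 22 ± 2 g. Right thigh inoculated intramuscularly with 3-5 x 10^6 CFU/mouse of P. aeruginosa PA694 (UTI isolate). Dosed IV at 5, 15 or 40 mg/kg at 2 and 12 h post-infection. Thigh muscle harvested at 24 h post-infection, homogenized in PBS (pH 7.4), plated on Brain Heart Infusion agar + 0.5% charcoal. Log10 CFU per gram thigh compared with 24 h untreated control.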

[26] = tested on: Pseudomonas aeruginosa; test: Antibacterial activity against Pseudomonas aeruginosa PA694 in CD-1 mouse model of thigh infection assessed as reduction in log10CFU per gram of thigh at 15 mg/kg, iv bid administered 2 to 12 hrs of post-infection measured after 24 hrs relative to untreated control; format: functional; how it was run: as §4
[27] = tested on: Pseudomonas aeruginosa; test: Antibacterial activity against Pseudomonas aeruginosa PA694 in CD-1 mouse model of thigh infection assessed as reduction in log10CFU per gram of thigh at 5 mg/kg, iv bid administered 2 to 12 hrs of post-infection measured after 24 hrs relative to untreated control; format: functional; how it was run: as §4
[28] = tested on: Pseudomonas aeruginosa; test: Antibacterial activity against Pseudomonas aeruginosa PA1145 in BALB/c mouse model of lung infection assessed as reduction in log10CFU per gram of lung at 40 mg/kg, in bid administered 2 to 12 hrs of post-infection measured after 24 hrs relative to untreated control; format: functional, organism-based; how it was run: as §3
[29] = tested on: Pseudomonas aeruginosa; test: Antibacterial activity against Pseudomonas aeruginosa PA1145 in BALB/c mouse model of lung infection administered intranasally as bid for 2 to 12 hrs of post-infection measured after 24 hrs; format: functional; how it was run: as §3

| Structure (SMILES) | MIC [1] | MIC [2] | MIC [3] | MIC [4] | MIC [6] | MIC [9] | MIC [10] | MIC [12] | MIC [13] | MIC [19] | MIC [20] | MIC [21] | MIC [22] | MIC [23] | further results |
| --- | --- | --- | --- | --- | --- | --- | --- | --- | --- | --- | --- | --- | --- | --- | --- |
| CN(C)c1cc(NC(=O)CNC(C)(C)C)c(O)c2c1C[C@H]1C[C@H]3[C@H](N(C)C)C(O)=C(C(N)=O)C(=O)[C@@]3(O)C(O)=C1C2=O [TIGECYCLINE] | 0.125 µg/mL (≈ 0.213 µM) | 16 µg/mL (≈ 27.3 µM) | 0.125 µg/mL (≈ 0.213 µM) | 1 µg/mL (≈ 1.71 µM) | 2 µg/mL (≈ 3.41 µM) | 8 µg/mL (≈ 13.7 µM) | 0.0625 µg/mL (≈ 0.107 µM) | 0.125 µg/mL (≈ 0.213 µM) | 0.0156 µg/mL (≈ 0.0266 µM) | – | – | – | – | – | Activity [5]: 4.2 deltalog10CFU; MIC [7]: 1 µg/mL (≈ 1.71 µM); MIC [8]: 0.125 µg/mL (≈ 0.213 µM); MIC [11]: 0.0312 µg/mL (≈ 0.0533 µM); MIC [14]: 4 µg/mL (≈ 6.83 µM); MIC [15]: 4 µg/mL (≈ 6.83 µM); MIC [16]: 16 µg/mL (≈ 27.3 µM); MIC [17]: 16 µg/mL (≈ 27.3 µM) |
| CN1CCCC1c1cc(O)c2c(c1Cl)C[C@H]1C[C@H]3[C@H](N(C)C)C(O)=C(C(N)=O)C(=O)[C@@]3(O)C(O)=C1C2=O (stereo partly specified) | 1 µg/mL (≈ 1.88 µM) | 8 µg/mL (≈ 15 µM) | ≤ 0.0156 µg/mL | 1 µg/mL (≈ 1.88 µM) | 0.125 µg/mL (≈ 0.235 µM) | 0.5 µg/mL (≈ 0.94 µM) | 0.125 µg/mL (≈ 0.235 µM) | ≤ 0.0156 µg/mL | 0.5 µg/mL (≈ 0.94 µM) | 16 µg/mL (≈ 30.1 µM) | 1 µg/mL (≈ 1.88 µM) | 0.5 µg/mL (≈ 0.94 µM) | ≤ 0.0156 µg/mL | 0.5 µg/mL (≈ 0.94 µM) | MIC [18]: 8 µg/mL (≈ 15 µM) |
| CN(C)[C@@H]1C(O)=C(C(N)=O)C(=O)[C@@]2(O)C(O)=C3C(=O)c4c(O)cc(-c5cccnc5)c(Cl)c4C[C@H]3C[C@@H]12 | 1 µg/mL (≈ 1.9 µM) | 8 µg/mL (≈ 15.2 µM) | 2 µg/mL (≈ 3.8 µM) | > 32 µg/mL | 2 µg/mL (≈ 3.8 µM) | > 32 µg/mL | 0.125 µg/mL (≈ 0.238 µM) | 0.125 µg/mL (≈ 0.238 µM) | 8 µg/mL (≈ 15.2 µM) | > 32 µg/mL | 1 µg/mL (≈ 1.9 µM) | > 32 µg/mL | 0.25 µg/mL (≈ 0.475 µM) | 16 µg/mL (≈ 30.4 µM) | – |
| C[C@@H](O)[C@H]1C(=O)N2C(C(=O)O)=C(S[C@@H]3CN[C@H](C(=O)N(C)C)C3)[C@H](C)[C@H]12 [MEROPENEM] | – | – | – | – | – | – | – | – | – | – | – | – | – | – | MIC [24]: 0.125 µg/mL (≈ 0.326 µM); Activity [25]: 4.9 deltalog10CFU; Activity [26]: 4.2 deltalog10CFU; Activity [27]: 2.9 deltalog10CFU |
| NC[C@H]1O[C@H](O[C@H]2[C@H](O)[C@@H](O[C@H]3O[C@H](CO)[C@@H](O)[C@H](N)[C@H]3O)[C@H](N)C[C@@H]2N)[C@H](N)C[C@@H]1O [TOBRAMYCIN] | – | – | – | – | – | – | – | – | – | – | – | – | – | – | Activity [28]: inactive; MIC [29]: 1 µg/mL (≈ 2.14 µM) |
| CN(C)[C@@H]1C(O)=C(C(N)=O)C(=O)[C@@]2(O)C(O)=C3C(=O)c4c(O)cc(-c5ccncc5)c(Cl)c4C[C@H]3C[C@@H]12 | 0.5 µg/mL (≈ 0.951 µM) | 8 µg/mL (≈ 15.2 µM) | 2 µg/mL (≈ 3.8 µM) | > 32 µg/mL | 2 µg/mL (≈ 3.8 µM) | 2 µg/mL (≈ 3.8 µM) | 0.125 µg/mL (≈ 0.238 µM) | 0.125 µg/mL (≈ 0.238 µM) | 4 µg/mL (≈ 7.61 µM) | > 32 µg/mL | 0.5 µg/mL (≈ 0.951 µM) | > 32 µg/mL | 0.25 µg/mL (≈ 0.475 µM) | 16 µg/mL (≈ 30.4 µM) | – |

Reference: ChEMBL document CHEMBL4007456, “Heterocyclyl Tetracyclines. 1. 7-Trifluoromethyl-8-Pyrrolidinyltetracyclines: Potent, Broad Spectrum Antibacterial Agents with Enhanced Activity against Pseudomonas aeruginosa” (2017)
